Screens (PubChem BioAssay)
HIF activator: HIF pathway transcriptional activation | U2OS HRE-luciferase reporter, luminescence; normalized: DMSO 0%, desferrioxamine 100% | activation, % at 7.5 µM (by protocol) | 300,000 tested, 0.32% active;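 active = mean activation of at least 10% of the iron chelator positive control signal, with at least half of replicates also reaching 10%; inconclusive = mean and replicate majority disagree about reaching 10%; inactive = mean and most replicates under 10%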
Neddyl block: blocks human cullin neddylation | P61081+Q13564 | TR-FRET cullin neddylation, biochemical | inhibition, % at 25 µM | 360,000 tested, 0.58% active; in the data active = inhibition above about 36%
proCasp3 act: procaspase-3 (human) activation | 330,000 tested, 0.11% active | P42574 | activation, % at 8.5 µM | recombinant procaspase-3 D3A, Ac-DEVD-pNA absorbance 405 nm;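 active = activation above the mean of all tested compounds plus 3 SD, cut at about 21% in these data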
Target sequence (P42574 whole entry D9A/D28A/D175A): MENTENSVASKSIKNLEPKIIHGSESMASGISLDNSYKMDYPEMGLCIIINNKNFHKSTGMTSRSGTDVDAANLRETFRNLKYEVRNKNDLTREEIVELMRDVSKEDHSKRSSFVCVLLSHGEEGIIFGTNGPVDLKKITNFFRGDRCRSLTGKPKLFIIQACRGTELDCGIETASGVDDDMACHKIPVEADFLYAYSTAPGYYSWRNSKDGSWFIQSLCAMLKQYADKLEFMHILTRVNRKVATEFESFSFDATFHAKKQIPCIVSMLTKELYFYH
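material = Procaspase-3 D3A mutant | probe or stimulus = Ac-DEVD-pNA | compound = single dose, 8.5 µM nominal compound, 0.8% DMSO | timing = 1 h preincubation, 2 h reaction | measured by = 405 nm absorbance of p-nitroaniline, reads at 0 and 120 min | benchmarks = DMSO-only low control, 5 µM PC-3 D3A high control | repeats = singlicate, each compound tested once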
proCasp7 act: counter-screen for procaspase-3 activators: activators of human procaspase-7; P55210; recombinant procaspase-7, Ac-DEVD-pNA absorbance 405 nm; D23A/D198A/D206A triple mutant, cannot self-cleave; scale: DMSO 0, 5 µM enzyme 100; activation, % at 8.5 µM; 330,000 tested, 0.093% active;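 active = percent activation above the screen-wide mean plus 3 SD, cut at about 25% in these data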
Target sequence (P55210 whole entry D23A/D198A/D206A): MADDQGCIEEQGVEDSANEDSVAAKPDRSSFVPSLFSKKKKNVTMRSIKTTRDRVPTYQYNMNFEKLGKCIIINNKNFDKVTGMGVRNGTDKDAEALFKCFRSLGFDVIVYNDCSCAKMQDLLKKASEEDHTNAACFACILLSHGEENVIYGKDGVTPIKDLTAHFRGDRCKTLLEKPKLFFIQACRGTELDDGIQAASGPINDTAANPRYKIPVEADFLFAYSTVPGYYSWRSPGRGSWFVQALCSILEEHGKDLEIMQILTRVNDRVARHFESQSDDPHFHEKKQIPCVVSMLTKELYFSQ
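Assay system: Uncleavable procaspase-7 mutant enzyme; Input: 2 µM procaspase-7 mutant as dispensed; Also added: DEVD-pNA substrate; Medium: Zinc-free HEPES pH 7.4 with 300 mM NaCl, 0.01% Triton X-100; Timing: 1 h compound preincubation, 2 h substrate cleavage, 25 °C; Measured by: Epi-absorbance of released pNA at 405 nm, two timepoints.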
FXN GAA850 act: activators of GAA850 frataxin (FXN) promoter; 360,000 tested, 0.56% active; activation, % at 6 µM; AID 540364; HEK293 lucGAA850 FXN promoter luciferase reporter, 24 h; percent of 10 µM SAHA response;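 active = activation above the average of all compounds screened plus 3 SD, cutoff fixed separately per campaign, cut at about 7.5% in these data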
Calb FLC: affects C. albicans growth with fluconazole. growth inhibition, % (concentration not given with the values). 300,000 tested, 0.57% active. C. albicans CaCi-2 (fluconazole-resistant clinical isolate) + fluconazole, Alamar Blue growth, 48 h;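 active = growth inhibition above about 58% in most replicates, limit read from the data, passing the limit was not always enough; inconclusive = exactly half the replicates above a set limit; inactive = most replicates below a set limit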;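 also: all wells also contain fluconazole at 8 µg/ml as a sub-toxic cotreatment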
GAA30 FXN cntr: counter-screen for GAA850 frataxin promoter activators: GAA30 promoter activation; activation, % at 6 µM; 1,900 tested, 66% active; AID 588350; HEK293 lucGAA30 FXN promoter luciferase, 24 h; DMSO = 0%, 5 µM ipriflavone = 100%; shares compounds with FXN GAA850 act;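 active = mean activation above the mean of solvent-only control wells plus 3 SD, cut at about 22% in these data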;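 also: counterscreen of GAA850 promoter hits where activity marks nonselective or luminescence artifacts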
FXN GAA850 conf: GAA850 FXN promoter activation confirmation. shares compounds with FXN GAA850 act. HEK293 lucGAA850 FXN promoter luciferase reporter, 24 h; 100% = activation by SAHA. activation, % at 6 µM. 1,900 tested, 86% active;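 active = mean activation above a set limit taken from the primary screen, cut at about 8% in these data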
Hits are given with their value; – = inactive; ? = inconclusive; · = no result given. Most compounds without a hit are left out; they make up all but 1.9% or so of the library.

SMILES	HIF activator	Neddyl block	proCasp3 act	proCasp7 act	FXN GAA850 act	Calb FLC	GAA30 FXN cntr	FXN GAA850 conf
O=C(O)c1ccc(N=NNc2cccc([N+](=O)[O-])c2)cc1	–	–	–	–	–	–	·	·
CSc1ccc(-c2nc3cnccn3c2Nc2ccc3c(c2)OCO3)cc1	–	·	–	–	–	–	·	·
CCCCOC(=O)Nc1ccc2c(C)cc(=O)oc2c1	–	·	–	–	7.7	–	120	39
CCC1(c2ccccc2)SCC(c2ccccc2)=NC1=O (stereo not drawn)	·	–	·	·	–	·	·	·
CCOC(=O)[C@]12CCCC=C1N(CCC1=CCCCC1)C(=O)[C@H](CC(=O)NCc1cccs1)C2	·	–	·	·	·	·	·	·
CC1CCCN(C(=O)c2cc3ccccc3cc2O)C1 (stereo not drawn)	–	–	–	–	–	–	·	·
CC(=O)c1sc(Nc2cccc(C)c2)nc1C	–	–	–	–	7.8	–	101	31
CCN(C[C@H]1N[C@@](C)(C(=O)OC)[C@H]2C(=O)N(Cc3ccccc3)C(=O)[C@@H]12)C(=O)Nc1ccc(C)cc1	·	–	–	–	16	·	28	12
O=c1[nH]c(=O)n(C2OC(CO)C(O)C2O)cc1F (stereo not drawn)	·	–	·	·	19	·	–	78
O=C(c1cc2ccccc2o1)c1cccs1	–	–	–	–	8.3	–	117	40
O=C(Nc1cc2c(cc1Cl)OCCCO2)c1ccccc1	–	–	–	–	8.8	–	107	41
CCc1cccc(NC(=O)C2CCCN(S(=O)(=O)c3cccnc3)C2)c1 (stereo not drawn)	–	–	–	–	–	–	·	·
CN(C)c1nc(C=C(C#N)C#N)c(Cl)n1-c1ccc(F)cc1	–	–	·	·	11	–	–	33
C/C=C1\NC(=O)[C@H](CC(N)=O)N(C)C(=O)C([C@@H](C)O)NC(=O)C(CCCc2ccc(OC)cc2)NC(=O)[C@H](C(C)C)NC(=O)/C(=C\C)NC(=O)[C@H](O)[C@@H](C[C@@H](O)CCCCCCC)NC(=O)[C@H](C)NC(=O)CN(C)C(=O)[C@H](CCC(N)=O)NC1=O (stereo partly drawn)	·	–	·	·	–	·	·	·
Cn1ncc2c1ncn1nc(CCc3ccccc3)nc21	–	–	–	–	9.1	–	106.1	29.1
COc1cc2c(O)c3c(c(-c4ccc5c(c4)OCO5)c2cc1OC)C(=O)OC3	–	·	–	–	20	82	–	27
Fc1ccc(COc2ccccc2C(=S)N2CCCC2)cc1	·	–	–	–	–	–	·	·
O=C(c1ccc(-c2ccc([N+](=O)[O-])cc2)o1)N1CCCCC1	–	–	–	–	8.5	–	125	44
CCN(CC)S(=O)(=O)c1cc(NC(=O)CSc2nnc(N)s2)ccc1C	·	–	–	–	–	·	·	·
O=C(Cc1ccc(S(=O)(=O)N2CCOCC2)s1)Nc1cc(Cl)ccc1Cl	·	–	–	–	–	·	·	·
Cc1ccc(OCCOc2cccc(Br)c2)c([N+](=O)[O-])n1	–	–	–	–	7.6	–	81	40
O=C(NC1CCCCC1)c1nn2c(C(F)(F)F)cc(-c3ccco3)nc2c1Br	–	–	–	–	–	–	·	·
C=C1CCN([C@H](C(=O)Nc2ccc(OC)cc2)C(C)C)S(=O)(=O)c2ccccc21	–	–	–	–	9.5	–	–	12
O=C(NC(=O)c1c(F)cccc1F)Nc1cccc(Oc2ncc(Cl)cn2)c1	·	–	·	·	–	·	·	·
Fc1ccc(CSc2ncnc3scc(-c4ccccc4)c23)cc1	–	–	–	–	8.9	–	22	14
SMILES	HIF activator	Neddyl block	proCasp3 act	proCasp7 act	FXN GAA850 act	Calb FLC	GAA30 FXN cntr	FXN GAA850 conf
Cc1ccc(-c2nnc3c4ccccc4c(C)nn23)cc1S(=O)(=O)N1CCN(CCO)CC1	–	–	–	–	7.6	–	32	17
Cc1cc(O)ccc1N/C=C/c1onc(C)c1[N+](=O)[O-]	–	–	–	–	9.1	–	122	39
Fc1cccc(/C=N/Nc2ncnc3nc[nH]c23)c1	–	–	–	–	10	–	113	49
C=CCOc1c(CNc2cccc(C(=O)O)c2)cccc1OC	–	·	–	–	–	–	·	·
CCC(=O)N1CCN(c2ccc(NC(=O)c3ccc([N+](=O)[O-])o3)cc2Cl)CC1	–	–	·	·	9.3	–	42	26
NC(=O)c1nc[nH]c1C(=O)Nc1cccc(C(F)(F)F)c1	·	–	–	–	–	·	·	·
O=C(c1cccs1)N1C[C@H](O)[C@@H](n2cc(C3CC3)nn2)C[C@@H]1c1ccccc1	·	–	·	·	–	·	·	·
CC(C)NC(=O)CN(Cc1ccc(F)cc1)C(=O)CCC(=O)Nc1nccs1	–	–	–	–	–	–	·	·
Cc1ccc(S(=O)(=O)N2CCN(C(=O)CCn3cncn3)CC2)cc1C	–	–	–	–	–	–	·	·
C/C=C/CSc1nc2c(c(=O)[nH]c(=O)n2C)n1Cc1ccc(C)cc1	–	–	–	–	29	–	–	17
Cn1c(=O)[nH]c(=O)c2c1nc([N+](=O)[O-])n2Cc1ccccc1	–	–	–	–	8.5	–	–	–
COc1ccc(NC(=O)CN2c3cccc4cccc(c34)S2(=O)=O)c(OC)c1	–	–	–	–	–	–	·	·
COc1ccccc1NC(=O)Nc1nc(C(N)Cc2ccc(C(F)(F)F)cc2)cs1 (stereo not drawn)	·	–	·	·	–	·	·	·
Cc1ccccc1Nc1nc(N)nc(-c2oc3ccccc3c2C)n1	–	–	–	–	8.6	–	101	52
CCC(C(=O)NC1CCCC1)n1c2ccccc2c2nc(=O)cc(C)n21 (stereo not drawn)	·	–	·	·	–	·	·	·
O=c1c2c3c(sc2nc2n1N=C(c1cccs1)CS2)CCCC3	–	–	–	–	9.6	–	87.4	40.2
CCOc1ccc(CCNC(=O)CCCn2c(=O)c3cccn3c3cccnc32)cc1OCC	–	–	–	–	–	–	·	·
C=CCNc1nc(Nc2ccccc2F)nc(OCC)n1	–	–	–	–	9.4	–	80.2	35.5
Nc1nc(N)nc(-c2ccc(Oc3ccccc3)cc2)n1	–	–	–	–	11	–	27	14
